# The M2OR odorant receptor database
# Columns and labels:
# OR5K1 (Homo sapiens) = target: T1, OR5K1 (Homo sapiens) (UniProt Q8NHB7); conditions: stereoisomer not certain
# T1 sequence (whole entry): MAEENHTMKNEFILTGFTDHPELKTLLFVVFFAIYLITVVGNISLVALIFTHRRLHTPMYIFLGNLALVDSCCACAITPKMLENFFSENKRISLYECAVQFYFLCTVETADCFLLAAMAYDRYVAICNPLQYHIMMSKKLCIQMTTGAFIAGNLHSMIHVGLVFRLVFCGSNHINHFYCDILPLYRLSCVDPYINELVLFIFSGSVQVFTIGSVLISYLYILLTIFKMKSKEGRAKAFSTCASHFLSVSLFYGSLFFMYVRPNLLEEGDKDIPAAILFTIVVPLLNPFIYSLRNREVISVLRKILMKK
# How it was run: (§1)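 Whether a receptor–molecule pair is responsive (active) rests on the original authors' judgment that its measured signal was statistically different from baseline. Pairs without that judgment are non-responsive (inactive). Sources used varied assay methods, commonly transient luciferase assays in mammalian cell lines.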
# OR5M3 (Homo sapiens) = target: T2, OR5M3 (Homo sapiens) (UniProt Q8NGP4); conditions: stereoisomer not certain
# T2 sequence (whole entry): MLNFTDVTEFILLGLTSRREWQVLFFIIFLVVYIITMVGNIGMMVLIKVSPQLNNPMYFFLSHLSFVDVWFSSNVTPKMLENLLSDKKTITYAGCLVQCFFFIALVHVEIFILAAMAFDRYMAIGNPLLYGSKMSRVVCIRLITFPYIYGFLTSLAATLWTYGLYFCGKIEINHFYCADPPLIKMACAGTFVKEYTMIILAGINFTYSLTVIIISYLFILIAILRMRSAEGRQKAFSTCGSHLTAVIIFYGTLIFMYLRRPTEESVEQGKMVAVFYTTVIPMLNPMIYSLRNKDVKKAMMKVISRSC
# How it was run: as §1
# 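Also: active if original authors judged signal statistically different from baseline.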
Structure (SMILES),odorant receptor agonist call (OR5K1 (Homo sapiens)),odorant receptor agonist call (OR5M3 (Homo sapiens))
C=CCSC,inactive,inactive
CC1=CCC2CC1C2(C)C (stereo not given),inactive,inactive
CC=CC(=O)C(C)CC (stereo not given),inactive,inactive
CCCCC(CC)CCC(=O)O (stereo not given),inactive,inactive
CCCCC(C)CCC(=O)O (stereo not given),inactive,inactive
CCC(=O)C(C)S (stereo not given),inactive,inactive
Cc1c[nH]c2ccccc12,inactive,inactive
CC1=CCC(C(C)C)C=C1 (stereo not given),inactive,inactive
CSSSC,inactive,inactive
CCCC(O)CC(=O)OCC (stereo not given),inactive,inactive
CCCCCc1ccccn1,inactive,inactive
COCCC(C)(C)S,inactive,inactive
CCCCCCOC(C)=O,inactive,inactive
C=C1CCC2CC1C2(C)C (stereo not given),inactive,inactive
CCCCCC=CCCC=O,inactive,inactive
CCCC(=O)OCC,inactive,inactive
CC=Cc1ccc(OC)cc1,inactive,inactive
CCC=CCCC=CCO,inactive,inactive
CC(C)CCCCCCCCCCC=O,inactive,inactive
COC1=C(C)OC(C)C1=O (stereo not given),active,inactive
CCCCCCCC1CCC(=O)O1 (stereo not given),inactive,inactive
CC(=O)C1=NCCS1,inactive,inactive
C=CC(O)CCCCC (stereo not given),inactive,inactive
CSCSC,inactive,inactive
CCOC(=O)CCC(C)C,inactive,inactive
C=CC(=O)CC=CCC,inactive,inactive
CCOC(=O)C1CCCCC1,inactive,inactive
CCCCCC=CC=CC=O,inactive,inactive
CC(=O)C(C)O (stereo not given),inactive,inactive
CCO,inactive,inactive
